Source: ChEMBL document CHEMBL3580644, “Synthesis of piperlongumine analogues and discovery of nuclear factor erythroid 2-related factor 2 (Nrf2) activators as potential neuroprotective agents” (J Med Chem, 2015)
Calls of active or inactive are those of the source. No cut-off for these calls is given here.

Tests used:
Assay type in all cases: functional, cell-based
PC-12 [1] = experiment: Cytoprotection activity against 6-OHDA-induced cytotoxicity in rat PC12 cells assessed as cell viability at 20 uM pre-incubated for 24 hrs before 6-OHDA exposure for 12 hrs by MTT assay
PC-12 [2] = experiment: Induction of antioxidant genes expression in rat PC12 cells assessed as increase in TrxR1 mRNA level at 20 uM incubated for 12 hrs by qRT-PCR method
Procedure, shortened: (§1)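 PC12 cells, 1×10^6 per 60-mm dish, 1 day, then 20 μM compound for 0, 3, 6 and 12 h; total RNA isolated, quantified by 260/280 absorbance; mRNA by real-time RT-PCR normalized to GAPDH; mean ± SD of three independent experiments versus 0 h.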

PC-12 [3] = experiment: Cytoprotection activity against 6-OHDA-induced cytotoxicity in rat PC12 cells assessed as cell viability at 10 and 20 uM pre-incubated for 24 hrs before 6-OHDA exposure for 12 hrs in presence of shNrf2 by MTT assay
PC-12 [4] = experiment: Cytoprotection activity against H2O2-induced cytotoxicity in rat PC12 cells assessed as cell viability at 10 and 20 uM pre-incubated for 24 hrs before H2O2 exposure for 12 hrs by LDH release assay
PC-12 [5] = experiment: Cytoprotection activity against H2O2-induced cytotoxicity in rat PC12 cells assessed as increase in cell viability pre-incubated for 24 hrs before H2O2 exposure for 12 hrs by MTT assay
PC-12 [6] = experiment: Cytoprotection activity against 6-OHDA-induced oxidative stress in rat PC12 cells assessed as Trx activity at pre-incubated for 24 hrs before 6-OHDA exposure for 12 hrs by recombinant rat TrxR1 based assay
Procedure, shortened: (§2)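 Cellular Trx activity: extract with 20 μg protein incubated 30 min at 37 °C in 100 mM Tris-HCl pH 7.4 with 0.3 mM insulin, 660 μM NADPH, 3 mM EDTA, 60 nM recombinant rat TrxR1; stopped with 1 mM DTNB in 6 M guanidine-HCl pH 8.0; A412 minus TrxR-free blank; % of DMSO control.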

PC-12 [7] = experiment: Cytoprotection activity against H2O2-induced cytotoxicity in rat PC12 cells assessed as cell viability at 10 and 20 uM pre-incubated for 24 hrs before H2O2 exposure for 12 hrs in presence of shNrf2 by MTT assay
PC-12 [8] = experiment: Induction of antioxidant genes expression in rat PC12 cells assessed as increase in Trx1 mRNA level at 20 uM incubated for 6 hrs by qRT-PCR method; procedure, shortened: as §1
PC-12 [9] = experiment: Cytoprotection activity against H2O2-induced oxidative stress in rat PC12 cells assessed as TrxR1 activity at pre-incubated for 24 hrs before H2O2 exposure for 12 hrs by Escherichia coli Trx based assay
Procedure, shortened: (§3)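 Cellular TrxR activity: extract with 20 μg protein incubated 30 min at 37 °C in 100 mM Tris-HCl pH 7.4 containing 0.3 mM insulin, 660 μM NADPH, 3 mM EDTA, 4 μM E. coli Trx; stopped with 1 mM DTNB in 6 M guanidine-HCl pH 8.0; A412 minus Trx-free blank; % of DMSO control.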

PC-12 [10] = experiment: Cytoprotection activity against 6-OHDA-induced oxidative stress in rat PC12 cells assessed as NQO1 activity at pre-incubated for 24 hrs before 6-OHDA exposure for 12 hrs by DCPIP dye reduction based spectrophotometry
Procedure, shortened: (§4)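 NQO1: PC12 lysate in RIPA buffer, 5 μg protein into 20 mM Tris-HCl pH 7.4, 200 μM NADH, 40 μM DCPIP; A600 decrease read every 8 s for 2 min at room temperature ± 20 μM dicoumarol; dicoumarol-inhibitable rate used, expressed as % of DMSO control. Cells pretreated 24 h; stress lines then 500 μM H2O2 or 200 μM 6-OHDA 12 h.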

PC-12 [11] = experiment: Cytoprotection activity against H2O2-induced cytotoxicity in rat PC12 cells assessed as cell viability at 20 uM pre-incubated for 24 hrs before H2O2 exposure for 12 hrs by MTT assay
PC-12 [12] = experiment: Cytoprotection activity against H2O2-induced apoptosis in rat PC12 cells assessed as reduction in apoptotic nuclei levels at 10 and 20 uM pre-incubated for 24 hrs before H2O2 exposure for 5 hrs by Hoechst 33342 staining based fluorescent microscopy
Procedure, shortened: (§5)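 PC12 cells seeded 2×10^5/well, grown 1 day, pretreated with compound 24 h, then medium replaced with fresh medium containing 200 μM 6-OHDA or 500 μM H2O2 for 5 h; Hoechst 33342 added at 5 μg/mL final; condensed, brightly fluorescent nuclei counted as apoptotic under fluorescence microscopy.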

PC-12 [13] = experiment: Induction of antioxidant genes expression in rat PC12 cells assessed as increase in Trx1 mRNA level at 20 uM incubated for 12 hrs by qRT-PCR method; procedure, shortened: as §1
PC-12 [14] = experiment: Cytoprotection activity against 6-OHDA-induced oxidative stress in rat PC12 cells assessed as reduction in ROS generation at 10 and 20 uM pre-incubated for 24 hrs before 6-OHDA exposure for 5 hrs by DCFH-DA dye based fluorescent microscopy
PC-12 [15] = experiment: Cytoprotection activity against H2O2-induced oxidative stress in rat PC12 cells assessed as NQO1 activity at pre-incubated for 24 hrs before H2O2 exposure for 12 hrs by DCPIP dye reduction based spectrophotometry; procedure, shortened: as §4
PC-12 [16] = experiment: Induction of total Nrf2 protein expression in rat PC12 cells at 20 uM incubated for 2 to 8 hrs by Western blotting method
Procedure, shortened: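 Seeded at 1×10^6 cells per 60-mm dish for 24 h, PC12 cells were treated with 20 μM compound for 0, 2, 4 and 8 h. Whole-cell, cytosolic and nuclear protein extracts were then prepared and Nrf2 probed by Western blot.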

PC-12 [17] = experiment: Cytoprotection activity against 6-OHDA-induced apoptosis in rat PC12 cells assessed as reduction in apoptotic nuclei levels at 10 and 20 uM pre-incubated for 24 hrs before 6-OHDA exposure for 5 hrs by Hoechst 33342 staining based fluorescent microscopy; procedure, shortened: as §5
PC-12 [18] = experiment: Induction of antioxidant genes expression in rat PC12 cells assessed as increase in TrxR1 mRNA level at 20 uM incubated for 3 hrs by qRT-PCR method
Procedure, shortened: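 PC12 cells (1×10^6 per 60-mm dish) seeded 1 day, then exposed to 20 μM compound for 0, 3, 6 and 12 h. Total RNA isolated and quantified by 260/280 absorbance. Transcripts measured by qRT-PCR, normalized to GAPDH internal control, compared against 0 h control. Means ± SD of three independent experiments.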

PC-12 [19] = experiment: Induction of antioxidant defense system in rat PC12 cells assessed as increase in NQO1 activity level incubated for 24 hrs by DCPIP dye reduction based spectrophotometry; procedure, shortened: as §4
PC-12 [20] = experiment: Cytoprotection activity against 6-OHDA-induced oxidative stress in rat PC12 cells assessed as TrxR1 activity at pre-incubated for 24 hrs before 6-OHDA exposure for 12 hrs by Escherichia coli Trx based assay; procedure, shortened: as §3
PC-12 [21] = experiment: Cytoprotection activity against H2O2-induced oxidative stress in rat PC12 cells assessed as Trx activity at pre-incubated for 24 hrs before H2O2 exposure for 12 hrs by recombinant rat TrxR1 based assay; procedure, shortened: as §2

| SMILES | Activity (PC-12 [1]) | Activity (PC-12 [2]) | Activity (PC-12 [3]) | Activity (PC-12 [4]) | Activity (PC-12 [5]) | Activity (PC-12 [6]) | Activity (PC-12 [7]) | Activity (PC-12 [8]) | Activity (PC-12 [9]) | Activity (PC-12 [10]) | Activity (PC-12 [11]) | Activity (PC-12 [12]) | Activity (PC-12 [13]) | Activity (PC-12 [14]) | Activity (PC-12 [15]) | Activity (PC-12 [16]) | Activity (PC-12 [17]) | Activity (PC-12 [18]) | Activity (PC-12 [19]) | Activity (PC-12 [20]) | also measured |
| --- | --- | --- | --- | --- | --- | --- | --- | --- | --- | --- | --- | --- | --- | --- | --- | --- | --- | --- | --- | --- | --- |
| COc1cc(/C=C/C(=O)N2CCCCC2=O)cc(OC)c1OC | Active | Active | inactive | Active | Dose-dependent effect | Active | inactive | Active | Active | Active | Active | Active | Active | Dose-dependent effect | Active | Active | Active | Active | Active | Active | Activity (PC-12 [21]): Active |
| COc1ccc(/C=C/C(=O)N2CCCC2=O)cc1 | Active | Active | inactive | Active | Dose-dependent effect | Active | inactive | Active | Active | Active | Active | Active | Active | Dose-dependent effect | Active | Active | Active | Active | Active | Active | Activity (PC-12 [21]): Active |
